Laboratory results as given in ChEMBL document CHEMBL1134847, “Development of orally active nonpeptidic inhibitors of human neutrophil elastase” (J Med Chem, 2001).
≈ marks a conversion by molar mass, not a printed value. Blank lines part the entries; values can stand above or below the compound they belong to.

What was measured:
[1] = system: Cricetinae gen. sp.; assay: Inhibition of HNE-induced lung hemorrhage in hamsters after oral administration of 30 mg/kg followed by intratracheal instillation of HNE (10 U/lung); type: functional
Summary of the method: (§1)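 Hamsters (n = 6-10) were dosed orally 1 h before intratracheal instillation of HNE (10 U/lung). The read-out was inhibition of the HNE-induced lung hemorrhage.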

[2] = system: Cricetinae gen. sp.; assay: Inhibition of HNE-induced lung hemorrhage in hamsters after oral administration followed by intratracheal instillation of HNE (10 U/lung); type: functional; summary of the method: as §1
[3] = molecular target: T1, Neutrophil elastase (Homo sapiens, UniProt P08246); assay: Binding constant derived from inhibition of elastase catalyzed hydrolysis of synthetic substrate
T1 sequence (P08246 whole entry): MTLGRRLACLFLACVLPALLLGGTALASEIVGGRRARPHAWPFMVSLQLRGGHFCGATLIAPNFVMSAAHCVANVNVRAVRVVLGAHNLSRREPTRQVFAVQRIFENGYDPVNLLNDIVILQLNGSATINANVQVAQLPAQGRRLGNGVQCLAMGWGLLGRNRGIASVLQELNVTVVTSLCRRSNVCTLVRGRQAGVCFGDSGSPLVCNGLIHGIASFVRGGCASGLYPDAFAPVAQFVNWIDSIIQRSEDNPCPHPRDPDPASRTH

[4] = Solubility was determined at a pH of 5.5 using physiological saline; type: physicochemical; settings: pH 5.5
Summary of the method: (§2)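 Solubility was measured in μg/mL in four vehicles: JP13th first fluid (pH ca. 1.2), 1/14 M phosphate citrate buffer (pH ca. 4.0), physiological saline (pH ca. 5.5) and 1/14 M phosphate buffer (pH ca. 7.4).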

[5] = Solubility was determined at a pH of […] using 1/14 M phosphate buffer; type: physicochemical; settings: pH 7.4
[6] = Solubility was determined at a pH of 1.2 using first fluid (JP13th); type: physicochemical; settings: pH 1.2; summary of the method: as §2
[7] = Bioavailability was evaluated when a dose of 3 mg/kg was administered orally; type: ADME, organism-based; settings: rat, in vivo, po
Summary of the method: (§3)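 Oral dosing as a suspension in 0.5% CMC; intravenous dosing as a solution in 35% HP-β-CD. Unchanged drug measured in plasma over 0–24 h after dosing. AUC is the integrated area under the concentration versus time curve. Oral bioavailability is taken from the […]. Mean ± SD, n = 4 (n = 3 for some i.v. groups).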

[8] = Pharmacokinetic parameter AUC was evaluated when a dose of 30 mg/kg is administered orally; type: ADME, organism-based; design: dose 30 mg/kg, route oral; settings: rat, in vivo, po; summary of the method: as §3
[9] = Pharmacokinetic parameter AUC was evaluated intravenous administration of 3 mg/kg; type: ADME, organism-based; design: dose 3 mg/kg, route intravenous; settings: rat, in vivo; summary of the method: as §3
[10] = Pharmacokinetic parameter AUC was evaluated when a dose of 3 mg/kg is administered orally to a fasting rat; type: ADME, organism-based; design: dose 3 mg/kg, route oral; settings: in vivo, po
[11] = Time of maximum concentration of the drug when administered orally a dose of 10 mg/kg to a fasting rat; type: ADME, organism-based; design: dose 10 mg/kg, route oral; settings: in vivo, po
Summary of the method: (§4)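 Unchanged drug measured in plasma over 0–24 h after dosing. Cmax recorded over 0–24 h, with Tmax as the time of Cmax. Half-life determined over 6–24 h after dosing. Mean ± SD, n = 4.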

[12] = Half life after administering orally a dose of 3 mg/kg; type: ADME, organism-based; design: dose 3 mg/kg, route oral; settings: rat, in vivo, po; summary of the method: as §4
[13] = Half life after administering orally a dose of 10 mg/kg to a fasting rat; type: ADME, organism-based; design: dose 10 mg/kg, route oral; settings: in vivo, po; summary of the method: as §4
[14] = Half life after administering intravenously a dose of 3 mg/kg; settings: rat, in vivo, iv
[15] = Pharmacokinetic parameter AUC was evaluated when a dose of 1 mg/kg is administered orally to a fasting rat; type: ADME, organism-based; design: dose 1 mg/kg, route oral; settings: in vivo, po; summary of the method: as §3
[16] = Maximum concentration of […] drug in plasma recorded in the period of 0-24 hr after administering orally a dose of 3 mg/kg; type: ADME, organism-based; design: dose 3 mg/kg, route oral; settings: rat, po; summary of the method: as §4
[17] = Time of maximum concentration of the drug when administered orally a dose of 30 mg/kg; type: ADME, organism-based; design: dose 30 mg/kg, route oral; settings: rat, in vivo, po; summary of the method: as §4
[18] = Half life after the administered orally a dose of 1 mg/kg to a fasting rat; type: ADME, organism-based; design: dose 1 mg/kg, route oral; settings: in vivo, po; summary of the method: as §4
[19] = Time of maximum concentration of the drug when administered orally a dose of 3 mg/kg to a fasting rat; type: ADME, organism-based; design: dose 3 mg/kg, route oral; settings: in vivo, po; summary of the method: as §4
[20] = Maximum concentration of […] drug in plasma recorded in the period of 0-24 hr after administering orally a dose of 1 mg/kg to a fasting rat; type: ADME, organism-based; design: dose 1 mg/kg, route oral; settings: po; summary of the method: as §4
[21] = Half life after administering orally a dose of 3 mg/kg to a fasting rat; type: ADME, organism-based; design: dose 3 mg/kg, route oral; settings: in vivo, po; summary of the method: as §4
[22] = Half life after administering orally a dose of 30 mg/kg; type: ADME, organism-based; design: dose 30 mg/kg, route oral; settings: rat, in vivo, po; summary of the method: as §4
[23] = Bioavailability was evaluated when a dose of 3 mg/kg was administered orally to a fasting rat; type: ADME, organism-based; settings: in vivo, po; summary of the method: as §3
[24] = Pharmacokinetic parameter AUC was evaluated when a dose of 10 mg/kg is administered orally to a fasting rat; type: ADME, organism-based; design: dose 10 mg/kg, route oral; settings: in vivo, po; summary of the method: as §3
[25] = Maximum concentration of […] drug in plasma recorded in the period of 0-24 hr after administering orally a dose of 10 mg/kg to a fasting rat; type: ADME, organism-based; design: dose 10 mg/kg, route oral; settings: po; summary of the method: as §4
[26] = Maximum concentration of […] drug in plasma recorded in the period of 0-24 hr after administering orally a dose of 3 mg/kg to a fasting rat; type: ADME, organism-based; design: dose 3 mg/kg, route oral; settings: po; summary of the method: as §4
[27] = Maximum concentration of […] drug in plasma recorded in the period of 0-24 hr after administering orally a dose of 30 mg/kg; type: ADME, organism-based; design: dose 30 mg/kg, route oral; settings: rat, po; summary of the method: as §4
[28] = Pharmacokinetic parameter AUC was evaluated when a dose of 3 mg/kg is administered orally; type: ADME, organism-based; design: dose 3 mg/kg, route oral; settings: rat, in vivo, po
[29] = Time of maximum concentration of the drug when administered orally a dose of 1 mg/kg to a fasting rat; type: ADME, organism-based; design: dose 1 mg/kg, route oral; settings: in vivo, po; summary of the method: as §4
[30] = Time of maximum concentration of the drug when administered orally at dose of 3 mg/kg; type: ADME, organism-based; design: dose 3 mg/kg, route oral; settings: rat, in vivo, po; summary of the method: as §4

Compound: CCCCc1nnc(C(=O)[C@@H](NC(=O)Cn2c(-c3ccc(F)cc3)ncc(N)c2=O)C(C)C)o1
inhibition in vivo at 30 mg/kg [1]: 63%

Compound: CC(C)[C@H](NC(=O)Cn1c(-c2ccc(F)cc2)nccc1=O)C(=O)c1nnc(C(C)(C)C)o1
ED50 [2]: 6.8 mg/kg

Compound: CC(C)[C@H](NC(=O)Cn1c(-c2ccc(F)cc2)nccc1=O)C(=O)c1nnc(C2(C)CC2)o1
ED50 [2]: 5.5 mg/kg

Ki [3]: 114 nM
Compound: CC(C)OC(=O)N1c2ccccc2C[C@H]1C(=O)N[C@H](C(=O)c1nnc(C(C)(C)C)o1)C(C)C

Ki [3]: 5.1 nM
Compound: CC(C)[C@H](NC(=O)[C@@H]1Cc2ccccc2N1C(=O)[C@@H](NC(=O)c1cccnc1)C(C)C)C(=O)c1nnc(C(C)(C)C)o1
inhibition in vivo at 30 mg/kg [1]: 36%

solubility [4]: 1010 µg/mL (≈ 2230 µM)
solubility [5]: 310 µg/mL (≈ 685 µM)
solubility [6]: > 2000 µg/mL
Compound: CC(C)[C@H](NC(=O)Cn1c(-c2ccccc2)ncc(N)c1=O)C(=O)c1nnc(C(C)(C)C)o1

Compound: CC(C)[C@H](NC(=O)Cn1c(-c2ccc(F)cc2)ncc(N)c1=O)C(=O)c1nnc(-c2cccnc2)o1
inhibition in vivo at 30 mg/kg [1]: 0%

Compound: CC(C)[C@H](NC(=O)CN1C(=O)N[C@H](C(C)C)C1=O)C(=O)c1nnc(C(C)(C)C)o1
inhibition in vivo at 30 mg/kg [1]: 0%

Compound: CC(C)[C@H](NC(=O)CN1C(=O)CN=C(c2ccc(Cl)cc2)c2ccccc21)C(=O)c1nnc(C(C)(C)C)o1
inhibition in vivo at 30 mg/kg [1]: 22%
Ki [3]: 57.8 nM

Compound: CC(C)[C@H](NC(=O)CN1C(=O)N[C@H](Cc2c[nH]c3ccccc23)C1=O)C(=O)c1nnc(C(C)(C)C)o1
inhibition in vivo at 30 mg/kg [1]: 22%

Compound: Cc1nnc(C(=O)[C@@H](NC(=O)Cn2c(-c3ccc(F)cc3)ncc(N)c2=O)C(C)C)o1
inhibition in vivo at 30 mg/kg [1]: 47%

Compound: CC(C)[C@H](NC(=O)Cn1c(-c2cccnc2)ncc(N)c1=O)C(=O)c1nnc(C(C)(C)C)o1
inhibition in vivo at 30 mg/kg [1]: 6%

bioavailability [7]: 39.4%
AUC [8]: 3050 ng·h/mL
AUC [9]: 1930 ng·h/mL
AUC [10]: 976 ng·h/mL
Tmax [11]: 0.31 h
half-life [12]: 5 h
half-life [13]: 7.4 h
half-life [14]: 3 h
AUC [15]: 230 ng·h/mL
Cmax [16]: 174 ng/mL
Tmax [17]: 0.44 h
half-life [18]: 5.1 h
Tmax [19]: 0.63 h
Cmax [20]: 115 ng/mL
half-life [21]: 4.5 h
half-life [22]: 8.7 h
bioavailability [23]: 50.5%
AUC [24]: 2130 ng·h/mL
Cmax [25]: 351 ng/mL
Cmax [26]: 257 ng/mL
Cmax [27]: 527 ng/mL
AUC [28]: 760 ng·h/mL
Tmax [29]: 0.31 h
Tmax [30]: 1.1 h
Compound: CC(C)C(NC(=O)Cn1c(-c2ccccc2)ncc(N)c1=O)C(=O)c1nnc(C(C)(C)C)o1 (stereo unspecified)
ED50 [2]: 5.1 mg/kg

Ki [3]: 725 nM
Compound: CC(C)OC(=O)N1Cc2ccccc2C[C@H]1C(=O)N[C@H](C(=O)c1nnc(C(C)(C)C)o1)C(C)C
inhibition in vivo at 30 mg/kg [1]: 0%

Compound: CC(C)C(NC(=O)Cn1c(-c2ccc(F)cc2)ncc(N)c1=O)C(=O)c1nnc(C(C)(C)C)o1 (stereo unspecified)
ED50 [2]: 10 mg/kg

Ki [3]: 1.66 nM
Compound: CC(C)[C@H](NC(=O)[C@@H]1Cc2ccccc2CN1C(=O)[C@@H](NC(=O)c1cccnc1)C(C)C)C(=O)c1nnc(C(C)(C)C)o1
ED50 [2]: 14.2 mg/kg
